# Screening results (PubChem)
# Only some compounds are listed: those with a hit (about 2.1% of all), similar ones and a draw of the others.
# PABP1 MLLE inh: inhibitors of PABP1 MLLE–PAM2 peptide binding, primary screen, biochemical, fluorescence polarization, FITC-PAM2, GST-MLLE; Polyadenylate-binding protein 1 (Homo sapiens), P11940; inhibition, % at 20 µM; 360,000 compounds, 0.36% hits; AID 588489, 2011; in the data active = inhibition above about 35%, passing the limit was not always enough;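 also: plate controls were DMSO wells with GST-MLLE for no effect and wells lacking GST-MLLE protein for full effect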
# NS3 helicase inh: inhibitors of HCV NS3 helicase, primary screen, biochemical, Cy5 molecular beacon fluorescence; Hepatitis C virus NS3 helicase; NS3 helicase DNA unwinding; inhibition, % at 10.9 µM; 290,000 compounds, 0.56% hits;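 active = inhibition above the mean of all tested compounds plus 3 SD, set per campaign, cut at about 35% in these data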;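 also: 0% = DMSO wells and 100% = thioflavine S control wells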
#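 Assay system: hepatitis C virus NS3 helicase domain fragment enzyme. Also added: annealed dual-labelled DNA beacon duplex, ATP-started. Timing: 1 h reaction at 25 °C, ATP-initiated. Technique: Cy5 fluorescence at 0 and 60 min, beacon hairpin quenching. Evaluation: % inhibition of unwinding. Replication: one well per compound.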
# PABP FP inh: PABP poly(A) RNA binding inhibitors, primary screen, biochemical, fluorescence polarization, uHTS; inhibition, % at 35 µM; 290,000 compounds, 1% hits;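 also: calls also rest on retests at 20 µM and on dose response follow-up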
# EBNA-1 inhibitor: EBNA-1 DNA-binding inhibitors, primary screen, biochemical, fluorescence polarization; 300,000 compounds, 0.34% hits; inhibition, % at 14.8 µM; in the data active = inhibition above about 28%
# ZTA DNA inh: ZTA (EBV) inhibition in EBNA-1 counter-screen; P03206; ZTA-DNA binding, fluorescence polarization; inhibition, % at 11 µM; 320,000 compounds, 0.15% hits; AID 2234; in the data active = inhibition above about 33%
# Target sequence (P03206 whole entry, looked up): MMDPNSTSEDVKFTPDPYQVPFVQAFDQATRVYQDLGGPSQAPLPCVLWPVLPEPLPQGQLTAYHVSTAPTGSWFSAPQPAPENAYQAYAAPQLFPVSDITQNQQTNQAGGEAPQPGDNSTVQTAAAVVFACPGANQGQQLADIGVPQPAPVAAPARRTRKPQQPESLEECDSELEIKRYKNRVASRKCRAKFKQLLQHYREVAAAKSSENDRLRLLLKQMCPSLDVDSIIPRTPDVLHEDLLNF
# eIF4H FP inh: human eIF4H binding inhibitors, primary screen, translation initiation inhibitor project, biochemical, uHTS, fluorescence polarization | Eukaryotic translation initiation factor 4H (Homo sapiens), Q15056 | eIF4H fluorescence polarization binding assay | inhibition, % at 35 µM | 290,000 compounds, 0.94% hits;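 also: calls also rest on retests at 20 µM and on dose response follow-up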
# The depositor's hits bear a star; i = inactive; / = not tested or not shown; + = active, no number. Unless noted, no rule for the calls is given here.
SMILES,PABP1 MLLE inh,NS3 helicase inh,PABP FP inh,EBNA-1 inhibitor,ZTA DNA inh,eIF4H FP inh
O=C(CSc1nnc(-c2ccco2)o1)c1ccc[nH]1,-2,19,10,3,7,83*
O=C(O)c1cc(Cl)c(Cl)cc1C(=O)Nc1cccc2cccnc12,11,-4,5,3,-15,74
Cc1ccc(-n2c(C)c(C)c3c(NCCO)ncnc32)cc1,3,6,-5,-10,-2,-9
Cc1sc(NC(=O)CCCC(=O)O)c(C(N)=O)c1-c1ccccc1,35*,-17,127,8,5,73
CCN(CC(=O)NCc1ccc(Cl)cc1)C(=O)/C=C/c1ccco1,-7,14,56*,-5,7,16*
CC1CCN(C(=O)C(=O)Nc2sc3c(c2C(=O)O)CC(C)(C)OC3)CC1,2,11,-9,4,21,-1
COc1cccc(NC(=S)N(CCCN2CCCC2)Cc2ccco2)c1,7,1,50,-10,2,+
COc1cc2c(cc1OC)CN(C(=O)CSC1=NCCS1)CC2,7,/,/,/,/,/
CCN(CC)S(=O)(=O)c1ccc(N2CCOCC2)c(NC(=O)CCC2CCCCC2)c1,39*,-2,20,-3,-10,4
COc1ccccc1NC(=O)CSc1nc2c(sc3ccccc32)c(=O)n1CCN(C)C,33,-17,-17,10,5,-6
Cc1ccc(S(=O)(=O)N2CCOCC2)cc1C(=O)OC(C)C(=O)c1ccccc1 (configuration not stated),8,/,/,7,3,/
CCC(=O)Nc1nc(=S)ss1,13,18,44,-5,-1,-7
Cc1cccc(N2C(=S)NC3c4cc(Cl)ccc4OC2(C)C3C(=O)N(C)C)c1 (configuration not stated),17,-3,20,-13,3,1
O=C1C(Nc2cccc(O)c2)=C(N2CCCCC2)C(=O)c2ccccc21,49*,5,16,-1,6,6
O=C(O)C(Cc1ccccc1)N1C(=O)/C(=C/C=C/c2ccco2)SC1=S (configuration not stated),-41,31,97*,/,/,85*
CNc1cncc(C(=O)O)c1,-24,6,11,42*,-19,44
O=C(Cn1cnnn1)Nc1cccc(S(=O)(=O)N2CCCCC2)c1,-3,-5,72,3,4,19*
N#Cc1c(NCCN)nc(NCc2ccccc2)c2c1CCN(Cc1ccccc1)C2,-11,-60,72*,/,/,62*
CCN(CC(=O)Nc1c(F)cccc1F)C(=O)c1cc(S(=O)(=O)N(CC)CC)ccc1N1CCCCC1,-18,-3,-11,2,7,2
CSC1=NSC2=NC(=O)/C(=C\c3coc4ccccc4c3=O)C(=N)N12,i,20,-4,9,5,49
COC(=O)c1sc(=S)n(-c2ccccc2OC)c1N,11,-1,2,10,4,-8
Cc1ccc(C(=O)N/C(=C\c2ccc(-c3ccccc3[N+](=O)[O-])o2)C(=O)NCCCN2CCOCC2)cc1,24,-76,82*,-11,8,98*
COc1ccc(NC(=O)CSc2n[nH]c(C(C)C)n2)c([N+](=O)[O-])c1,3,13,-16,-2,-10,-13
CCC1(C)Cc2c(sc3[nH]c(=O)[nH]c(=O)c23)CS1 (configuration not stated),32,14,66*,-5,4,66*
O=C1C=CC(=O)N1c1ccc(Nc2ccccc2)cc1,41*,/,/,/,/,/
SMILES,PABP1 MLLE inh,NS3 helicase inh,PABP FP inh,EBNA-1 inhibitor,ZTA DNA inh,eIF4H FP inh
Cc1ccn2c(NC3CCCC3)c(-c3cccs3)nc2c1,3,-5,+,13,20,53*
CCCCC[C@H](O)/C=C/[C@H]1C=CC(=O)[C@@H]1C/C=C\CCCC(=O)O,/,13,+,/,/,94
O=C(O)CSCC(=O)N(Cc1ccccc1)c1nc(-c2ccccc2)c(-c2ccccc2)s1,-1,-12,11,-17,-1,74*
CCN(C(=O)COc1ncnc2ccccc12)C1CCCCC1,-7,/,/,/,/,/
CC(C)NC(=O)N(C)C[C@@H]1OCc2cn(nn2)CCCC(=O)N([C@H](C)CO)C[C@H]1C,2,/,/,/,/,/
O=C(Nc1ccc(F)cc1)NC1CCCCCCC1,7,0,1,/,/,-6
NCCC1CCCC(CCN)N1 (configuration not stated),1,/,/,+,+,/
Nc1ccc(O)c2c1C(=O)c1ccccc1C2=O,87*,17,4,13,37*,123
CCn1nc([N+](=O)[O-])c2c(-c3nc4ccccc4o3)c(N)n(CCCOC)c2c1=O,11,1,52*,-9,-2,70*
Cc1ccc(NC(=O)CSc2nnc3c(n2)[nH]c2ccccc23)cc1,-9,-1,3,2,-3,-1
CCC1=NN2C(=N)/C(=C\c3ccc(OCCOc4ccc(NC(C)=O)cc4)c(OC)c3)C(=O)N=C2S1,-11,22,0,3,8,-10
COCCOC(=O)C1=C(C)NC(=O)NC1c1ccco1 (configuration not stated),15,9,27*,3,-5,58*
Cc1cccc(-n2ccc(=O)c(C(=O)Nc3ccc(S(=O)(=O)Nc4nccs4)cc3)n2)c1,3,6,16,-1,-3,41
Oc1c(C=Nc2cccc3cccnc23)sc2ccccc12,/,7,119*,3,-9,125*
COc1ccc(-n2cc(-c3ccccc3)c3c(N4CCOCC4)ncnc32)cc1,6,-1,4,-15,-18,-3
CC(C)(C)OC(=O)N[C@@H](Cc1ccccc1)c1nnc(SCC(N)=O)o1,0,0,-4,-4,-4,11
O=c1cc(CSc2ccccc2)[nH]c2ccccc12,-6,-3,-12,5,-2,-5
COc1ccccc1NC(=O)Cc1csc(NC(=S)Nc2ccccc2)n1,41*,2,-2,-7,0,-11
Cc1ccc(NC(=O)C2Oc3ccccc3OC2C)cc1 (configuration not stated),13,3,-10,4,-6,-4
CC(C)(C)NC(=O)C(c1ccccn1)N(C(=O)c1ccc2c(c1)OCCO2)C1CCCC1 (configuration not stated),-3,-5,-3,0,-14,5
N#Cc1c(N)c(C(=O)c2ccccc2)n2ccccc12,2,/,/,3,-20,/
Cc1nn(C)cc1S(=O)(=O)N1CCN(Cc2ccccc2Cl)CC1,-18,-2,9,-8,-1,-3
